Values after ≈ are worked out from the molar mass of the structure shown.
Legend:
Type in all cases: functional
[1] = tested on: Mycobacterium tuberculosis; assay: Antitubercular activity against Mycobacterium tuberculosis H37Rv by agar dilution method
How it was run: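 M. tuberculosis H37Rv on Middlebrook 7H11 agar with OADC, agar dilution per NCCLS-type MIC method, pH 7.4. MIC taken as the lowest concentration inhibiting 99% of bacterial growth, determined in duplicate.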

[2] = tested on: Mycobacterium tuberculosis; assay: Ratio of MIC for ciprofloxacin to compound for Mycobacterium tuberculosis H37Rv by agar dilution method
How it was run: (§1)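 Ratio of reference-drug MIC to test-compound MIC. Both MICs were measured against M. tuberculosis H37Rv by agar dilution on OADC-supplemented Middlebrook 7H11 at pH 7.4, with 99% growth inhibition as endpoint, in duplicate.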

[3] = tested on: Mycobacterium tuberculosis; assay: Ratio of MIC for ethambutol to compound for Mycobacterium tuberculosis H37Rv by agar dilution method; how it was run: as §1

| SMILES | MIC [1] [µM] | Ratio [2] | Ratio [3] |
| --- | --- | --- | --- |
| Cc1[nH]n(-c2ccccc2)c(=O)c1C(c1ccc([N+](=O)[O-])cc1)c1c(O)ccc2ccccc12 (stereo not given) | 6.9 (≈ 3.12 µg/mL) |  |  |
| Cc1[nH]n(-c2ccccc2)c(=O)c1C(c1ccccc1[N+](=O)[O-])c1c(O)ccc2ccccc12 (stereo not given) | 13.8 (≈ 6.23 µg/mL) |  |  |
| Cc1[nH]n(-c2ccccc2)c(=O)c1C(c1ccc(Cl)cc1)c1c(O)ccc2ccccc12 (stereo not given) | 14.1 (≈ 6.22 µg/mL) |  |  |
| Cc1[nH]n(-c2ccccc2)c(=O)c1C(c1ccccc1)c1c(O)ccc2ccccc12 (stereo not given) | 30.8 (≈ 12.5 µg/mL) |  |  |
| Cc1[nH]n(-c2ccccc2)c(=O)c1C(c1ccc(C(C)C)cc1)c1c(O)ccc2ccccc12 (stereo not given) | 14 (≈ 6.28 µg/mL) |  |  |
| COc1ccc(C(c2c(C)[nH]n(-c3ccccc3)c2=O)c2c(O)ccc3ccccc23)cc1 (stereo not given) | 28.6 (≈ 12.5 µg/mL) |  |  |
| Cc1ccc(C(c2c(C)[nH]n(-c3ccccc3)c2=O)c2c(O)ccc3ccccc23)cc1 (stereo not given) | 29.7 (≈ 12.5 µg/mL) |  |  |
| Cc1[nH]n(-c2ccc(F)cc2)c(=O)c1C(c1ccc(Cl)cc1)c1c(O)ccc2ccccc12 (stereo not given) | 3.4 (≈ 1.56 µg/mL) |  |  |
| Cc1[nH]n(-c2ccc(F)cc2)c(=O)c1C(c1ccc([N+](=O)[O-])cc1)c1c(O)ccc2ccccc12 (stereo not given) | 3.3 (≈ 1.55 µg/mL) |  |  |
| Cc1ccc(C(c2c(C)[nH]n(-c3ccc(F)cc3)c2=O)c2c(O)ccc3ccccc23)cc1 (stereo not given) | 14.2 (≈ 6.23 µg/mL) |  |  |
| Cc1[nH]n(-c2ccc(F)cc2)c(=O)c1C(c1ccc(Cl)cc1Cl)c1c(O)ccc2ccccc12 (stereo not given) | 1.6 (≈ 0.789 µg/mL) | 2.94 | 4.75 |
| Cc1[nH]n(-c2ccc(F)cc2)c(=O)c1C(c1cccc([N+](=O)[O-])c1)c1c(O)ccc2ccccc12 (stereo not given) | 6.7 (≈ 3.15 µg/mL) |  |  |
| Cc1[nH]n(-c2ccc(F)cc2)c(=O)c1C(c1ccc(F)cc1)c1c(O)ccc2ccccc12 (stereo not given) | 7.1 (≈ 3.14 µg/mL) |  |  |
| Cc1[nH]n(-c2ccc(F)cc2)c(=O)c1C(c1ccccc1)c1c(O)ccc2ccccc12 (stereo not given) | 14.7 (≈ 6.24 µg/mL) |  |  |
| Cc1[nH]n(-c2ccc(Cl)cc2)c(=O)c1C(c1ccc(Cl)cc1)c1c(O)ccc2ccccc12 (stereo not given) | 6.6 (≈ 3.14 µg/mL) |  |  |
| CC[C@@H](CO)NCCN[C@@H](CC)CO [ETHAMBUTOL] | 7.6 (≈ 1.55 µg/mL) |  |  |
| NNC(=O)c1ccncc1 [ISONIAZID] | 0.4 (≈ 0.0549 µg/mL) |  |  |
| CO[C@H]1/C=C/O[C@@]2(C)Oc3c(C)c(O)c4c(O)c(c(/C=N/N5CCN(C)CC5)c(O)c4c3C2=O)NC(=O)/C(C)=C\C=C\[C@H](C)[C@H](O)[C@@H](C)[C@@H](O)[C@@H](C)[C@H](OC(C)=O)[C@@H]1C [RIFAMPIN] | 0.1 (≈ 0.0823 µg/mL) |  |  |

Reference: ChEMBL document CHEMBL1828595, “A facile four-component sequential protocol in the expedient synthesis of novel 2-aryl-5-methyl-2,3-dihydro-1H-3-pyrazolones in water and their antitubercular evaluation” (2011)
